Columns and labels:
Mus musculus [1] = test: Toxicity in C57BL/6 mouse assessed as maximum weight loss at 7.5 mg/kg, ip; format: organism-based; parameters: dose 7.5 mg/kg, route intraperitoneal; conditions: in vivo
KB = test: Cytotoxicity against human epidermoid carcinoma of the nasopharynx KB cells assessed as reduction in optical density by MTT assay; format: functional, cell-based
How it was run: (§1)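 Cells were cultured in RPMI-1640 with 10% (v/v) fetal calf serum, 100 µg ml-1 penicillin and 100 µg ml-1 streptomycin at 37 °C in humidified 5% CO2. Compounds were dissolved in DMSO, with final DMSO at 2% (v/v) or lower. MTT staining was used, with three replicate wells per point. IC50 is the concentration giving a 50% drop in optical density versus untreated cells.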

Mus musculus [2] = test: Neurotoxicity in C57BL/6 mouse at 1 to 500 mg/kg, ip for 14 days; format: toxicity, organism-based; parameters: dose 1-500 mg/kg, route intraperitoneal; conditions: in vivo, 336 h
How it was run: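 Healthy C57BL/6 mice (9–12 weeks, 18–22 g) were fasted overnight with free access to water. Each received a single i.p. dose of 1.0–500 mg kg-1 in 0.5% CMC-Na, 10 mice per group (5 male, 5 female). Mice were watched continuously for 2 h, intermittently to 24 h, then occasionally to 14 days for tremor, twitch, jumping and supination. At day 14 they were killed and heart, liver and kidneys were examined macroscopically.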

769-P = test: Cytotoxicity against human renal carcinoma 769-P cells assessed as reduction in optical density by MTT assay; format: functional, cell-based; how it was run: as §1
A-375 = test: Cytotoxicity against human malignant melanoma A375 cells assessed as reduction in optical density by MTT assay; format: functional, cell-based; how it was run: as §1
BGC-823 = test: Cytotoxicity against human gastric carcinoma BGC823 cells assessed as reduction in optical density by MTT assay; format: functional, cell-based; how it was run: as §1
SK-OV-3 = test: Cytotoxicity against human ovary adenocarcinoma SKOV3 cells assessed as reduction in optical density by MTT assay; format: functional, cell-based; conditions: SK-OV-3, Female gonad; how it was run: as §1
[3] = Antitumor activity in mouse Sarcoma 180 cells inoculated mouse assessed as tumor inhibition rate at one fifth of LD50 concentration once a day for consecutive 7 days by ip; format: functional; parameters: scale not given: the % may be the effect or the level left
How it was run: (§2)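 Each tumour line was first grown in mice for 7 days, then harvested. Viable cells (2 × 10^6 per mouse) were injected s.c. into the armpit. Dosing began 24 h later: i.p., about one fifth of LD50, daily for 7 days, 10 female mice per group. […] Body weight was recorded every 3 days. Tumours were excised and weighed on day 21 to give inhibition rate.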

[4] = Antitumor activity in mouse Lewis lung cancer cells inoculated mouse assessed as tumor inhibition rate at one fifth of LD50 concentration once a day for consecutive 7 days by ip; format: functional, Cancer cell lines; parameters: scale not given: the % may be the effect or the level left; how it was run: as §2

SMILES: COc1ccc2c(c1)[nH]c1c(C)nccc12 [HARMINE]
- Activity (Mus musculus [1]): 8.5%
- IC50 (KB): 57.8 µM
- Activity (Mus musculus [2]): Toxic
- IC50 (769-P): 48.9 µM
- IC50 (A-375): 72.5 µM
- IC50 (BGC-823): 63.2 µM
- IC50 (SK-OV-3): 74.6 µM
- Activity [3]: 15.3%
- Activity [4]: 34.1%
